Calls of active or inactive are those of the source. The calls are words filed in the database; no cut-off is given here.
Legend:
Plasmodium falciparum [1] = test: Antiplasmodial activity against chloroquine, pyrimethamine and proguanil-resistant Plasmodium falciparum W2 infected in human A positive erythrocytes after 72 hrs by SYBR Green I assay; assay type: functional, organism-based; settings: W2, 72 h
[2] = Cytotoxicity against human HepG2 cells after 72 hrs by MTT assay; assay type: cell-based
In short: (§1)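 HepG2 or HFF cells seeded in RPMI with 10% foetal bovine serum, L-glutamine and penicillin/streptomycin, 37 °C, 6% CO₂; after 24 h, medium with various compound concentrations added for 72 h. Wells checked microscopically for precipitate. MTT in serum-free medium 2 h at 37 °C, formazan dissolved in DMSO, absorbance at 570 nm (630 nm reference). Viability as percent of untreated control; doxorubicin reference.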

[3] = Selectivity index, ratio of CC50 for human HepG2 cells to IC50 for chloroquine, pyrimethamine and proguanil-resistant Plasmodium falciparum W2; assay type: functional
Plasmodium falciparum [4] = test: Antiplasmodial activity against chloroquine, pyrimethamine and proguanil-resistant Plasmodium falciparum W2 infected in human A positive erythrocytes at > 50 uM after 72 hrs by SYBR Green I assay; assay type: functional, organism-based
In short: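 W2 strain kept in continuous culture in A+ human erythrocytes at 2.5% hematocrit. Medium was RPMI 1640 with 25 mM HEPES, 25 mM NaHCO3 and 10% A+ human serum, at 37 °C under 5% O2/5% CO2/90% N2, parasitaemia 1–6%. Drug exposure 72 h. Lysis buffer with SYBR Green I, saponin and Triton X-100, 15 min at 37 °C. Fluorescence read at ex 497/em 520 nm. IC50 by non-linear regression, mean of three independent experiments.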

Toxoplasma gondii = test: Antiparasitic activity against Toxoplasma gondii PRU tachyzoites harboring beta-Gal gene infected in human HFF cells after 72 hrs by microtiter plate based assay; assay type: functional, cell-based
In short: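 T. gondii PRU-b-Gal tachyzoites kept by serial passage in confluent human foreskin fibroblast (HFF) monolayers. Compounds in DMSO (final <0.5% v/v) added at various concentrations in triplicate. Controls: DMSO-treated, pyrimethamine, and uninfected drug-free monolayers. Incubated 72 h at 37 °C, 6% CO2. Read by colorimetric microtiter assay.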

[5] = Cytotoxicity against human HFF cells after 72 hrs by MTT assay; assay type: cell-based; in short: as §1
[6] = Solubility of the compound; assay type: physicochemical
Salmonella typhimurium [7] = test: Mutagenic activity in Salmonella Typhimurium TA100 assessed as number of spontaneous and drug-induced revertants at 25 to 125 nM after 48 hrs by Ames test; assay type: toxicity, organism-based; settings: salmonella enterica subsp. enterica serovar typhimurium, 0.125 µM
In short: (§2)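 Salmonella tester strains grown overnight in nutrient broth. Compound in DMSO added to 0.1 mL culture and preincubated 1 h at 37 °C with shaking, in duplicate. Mixed with 2 mL molten top agar and plated on Vogel-Bonner minimal agar. After 48 h at 37 °C, spontaneous and induced revertants per plate counted for each dose by laser colony counter, against negative controls.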

Salmonella typhimurium [8] = test: Mutagenic activity in Salmonella Typhimurium TA102 assessed as number of spontaneous and drug-induced revertants at 25 to 125 nM after 48 hrs by Ames test; assay type: toxicity, organism-based; settings: salmonella enterica subsp. enterica serovar typhimurium, 0.125 µM; in short: as §2
Salmonella typhimurium [9] = test: Mutagenic activity in Salmonella Typhimurium TA97a assessed as number of spontaneous and drug-induced revertants at 25 to 125 nM after 48 hrs by Ames test; assay type: toxicity, organism-based; settings: salmonella enterica subsp. enterica serovar typhimurium, 0.125 µM; in short: as §2
Salmonella typhimurium [10] = test: Mutagenic activity in Salmonella Typhimurium TA98 assessed as number of spontaneous and drug-induced revertants at 25 to 125 nM after 48 hrs by Ames test; assay type: toxicity, organism-based; settings: salmonella enterica subsp. enterica serovar typhimurium, 0.125 µM; in short: as §2
HepG2 = test: Cytotoxicity against human HepG2 cells at > 125 uM after 72 hrs by MTT assay; assay type: cell-based; settings: hepg2, 72 h; in short: as §1

ClC(Cl)(Cl)c1nc(Oc2cccc3ccccc23)c2ccccc2n1
IC50 (Plasmodium falciparum [1]): 3.9 µM
CC50 at 72 h [2]: 2.4 µM
Ratio CC50/IC50 [3]: 0.6

Cc1cccc(Oc2nc(C(Cl)(Cl)Cl)nc3ccccc23)c1
IC50 (Plasmodium falciparum [1]): 2.9 µM
CC50 at 72 h [2]: 7.6 µM
Ratio CC50/IC50 [3]: 2.6

ClC(Cl)(Cl)c1nc(Oc2ccc3ccccc3c2)c2ccccc2n1
IC50 (Plasmodium falciparum [1]): 2.3 µM
CC50 at 72 h [2]: 3.6 µM
Ratio CC50/IC50 [3]: 1.6

Cc1nc(Oc2ccc(Cl)cc2)c2ccccc2n1
IC50 (Plasmodium falciparum [1]): 28 µM
CC50 at 72 h [2]: 26 µM
Ratio CC50/IC50 [3]: 0.9

Cc1ccc(Oc2nc(C(Cl)(Cl)Cl)nc3ccccc23)cc1C
IC50 (Plasmodium falciparum [1]): 3.3 µM
CC50 at 72 h [2]: 29 µM
Ratio CC50/IC50 [3]: 8.8

Cc1ccc(Oc2nc(C(Cl)(Cl)Cl)nc3ccccc23)cc1
IC50 (Plasmodium falciparum [1]): 3.2 µM
CC50 at 72 h [2]: 42.8 µM
Ratio CC50/IC50 [3]: 13.4

Cc1ccccc1Oc1nc(C(Cl)(Cl)Cl)nc2ccccc12
IC50 (Plasmodium falciparum [1]): 5.5 µM
CC50 at 72 h [2]: 25.1 µM
Ratio CC50/IC50 [3]: 4.6

Fc1ccccc1Oc1nc(C(Cl)(Cl)Cl)nc2ccccc12
IC50 (Plasmodium falciparum [1]): 5 µM
CC50 at 72 h [2]: 38.3 µM
Ratio CC50/IC50 [3]: 7.7

Oc1nc(C(Cl)(Cl)Cl)nc2ccccc12
Activity (Plasmodium falciparum [4]): inactive
CC50 at 72 h [2]: 21 µM
Ratio CC50/IC50 [3]: <0.42

FC(F)(F)c1ccccc1Oc1nc(C(Cl)(Cl)Cl)nc2ccccc12
IC50 (Plasmodium falciparum [1]): 3.3 µM
CC50 at 72 h [2]: 34.9 µM
Ratio CC50/IC50 [3]: 10.6

ClC(Cl)(Cl)c1nc(Oc2ccccc2)c2ccccc2n1
IC50 (Plasmodium falciparum [1]): 3.1 µM
CC50 at 72 h [2]: 50 µM
Ratio CC50/IC50 [3]: 16

Clc1cccc(Oc2nc(C(Cl)(Cl)Cl)nc3ccccc23)c1
IC50 (Plasmodium falciparum [1]): 2.4 µM
CC50 at 72 h [2]: 26.1 µM
Ratio CC50/IC50 [3]: 10.9

FC(F)(F)c1nc(Oc2ccc(Cl)cc2)c2ccccc2n1
IC50 (Plasmodium falciparum [1]): 68 µM
CC50 at 72 h [2]: 72 µM
Ratio CC50/IC50 [3]: 1.1

Fc1cccc(Oc2nc(C(Cl)(Cl)Cl)nc3ccccc23)c1
IC50 (Plasmodium falciparum [1]): 2.3 µM
CC50 at 72 h [2]: 41.7 µM
Ratio CC50/IC50 [3]: 18.1

CCc1nc(N)nc(N)c1-c1ccc(Cl)cc1 [PYRIMETHAMINE]
CC50 at 72 h [2]: 7.1 µM
IC50 (Toxoplasma gondii): 1.1 µM
CC50 at 72 h [5]: > 50 µM

O=[N+]([O-])c1ccccc1Oc1nc(C(Cl)(Cl)Cl)nc2ccccc12
solubility [6]: Insoluble
IC50 (Plasmodium falciparum [1]): 4.9 µM
CC50 at 72 h [2]: > 8 µM
Ratio CC50/IC50 [3]: >1.6

FC(F)(F)c1ccc(Oc2nc(C(Cl)(Cl)Cl)nc3ccccc23)cc1
IC50 (Plasmodium falciparum [1]): 1.8 µM
CC50 at 72 h [2]: 29.6 µM
Ratio CC50/IC50 [3]: 16.4

O=[N+]([O-])c1cccc(Oc2nc(C(Cl)(Cl)Cl)nc3ccccc23)c1
IC50 (Plasmodium falciparum [1]): 3 µM
CC50 at 72 h [2]: 36.3 µM
Ratio CC50/IC50 [3]: 12.1

C[C@H]1c2cccc(O)c2C(=O)C2=C(O)[C@]3(O)C(=O)C(C(N)=O)=C(O)[C@@H](N(C)C)[C@@H]3[C@@H](O)[C@@H]21.O [DOXYCYCLINE]
IC50 (Plasmodium falciparum [1]): 4.8 µM
CC50 at 72 h [2]: 20 µM
Ratio CC50/IC50 [3]: 4.2

Fc1ccc(Oc2nc(C(Cl)(Cl)Cl)nc3ccccc23)cc1
IC50 (Plasmodium falciparum [1]): 2.4 µM
CC50 at 72 h [2]: 29.5 µM
Ratio CC50/IC50 [3]: 12.3

COc1cccc2c1C(=O)c1c(O)c3c(c(O)c1C2=O)C[C@@](O)(C(=O)CO)C[C@@H]3O[C@H]1C[C@H](N)[C@H](O)[C@H](C)O1 [DOXORUBICIN]
Activity (Salmonella typhimurium [7]): Toxic
Activity (Salmonella typhimurium [8]): Toxic
CC50 at 72 h [2]: 0.2 µM
CC50 at 72 h [5]: 0.03 µM
Activity (Salmonella typhimurium [9]): Toxic
Activity (Salmonella typhimurium [10]): Toxic

Clc1nc(C(Cl)(Cl)Cl)nc2ccccc12
Activity (HepG2): Non-toxic
Ratio CC50/IC50 [3]: >2.3

COc1ccccc1Oc1nc(C(Cl)(Cl)Cl)nc2ccccc12
IC50 (Plasmodium falciparum [1]): 6 µM
CC50 at 72 h [2]: 6.7 µM
Ratio CC50/IC50 [3]: 1.1

O=[N+]([O-])c1ccc(Oc2nc(C(Cl)(Cl)Cl)nc3ccccc23)cc1
solubility [6]: Insoluble
IC50 (Plasmodium falciparum [1]): 3.5 µM
CC50 at 72 h [2]: > 16 µM
Ratio CC50/IC50 [3]: >4.6

Clc1ccccc1Oc1nc(C(Cl)(Cl)Cl)nc2ccccc12
IC50 (Plasmodium falciparum [1]): 4.4 µM
CC50 at 72 h [2]: 33.6 µM
Ratio CC50/IC50 [3]: 7.6

COc1ccc(Oc2nc(C(Cl)(Cl)Cl)nc3ccccc23)cc1
IC50 (Plasmodium falciparum [1]): 2.9 µM
CC50 at 72 h [2]: 34.1 µM
Ratio CC50/IC50 [3]: 11.8

FC(F)(F)c1cccc(Oc2nc(C(Cl)(Cl)Cl)nc3ccccc23)c1
IC50 (Plasmodium falciparum [1]): 2.3 µM
CC50 at 72 h [2]: 25.1 µM
Ratio CC50/IC50 [3]: 10.9

COc1cccc(Oc2nc(C(Cl)(Cl)Cl)nc3ccccc23)c1
IC50 (Plasmodium falciparum [1]): 1.9 µM
CC50 at 72 h [2]: 0.6 µM
Ratio CC50/IC50 [3]: 0.3

From ChEMBL document CHEMBL1821638, “Targeting the human malaria parasite Plasmodium falciparum: in vitro identification of a new antiplasmodial hit in 4-phenoxy-2-trichloromethylquinazoline series” (Eur J Med Chem, 2011)
